# Key:
# [1] = target: H. pylori ATCC 43504 urease (Helicobacter pylori, UniProt P69996); assay: Urease inhibition, salicylate-hypochlorite method; type: biochemical
# Procedure, shortened: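 Crude H. pylori ATCC 43504 urease, 0.25 μg (0.04 U), in EDTA–sodium phosphate buffer pH 7.3, was preincubated with test compound at 37 °C for 90 min at 50 rpm. Urea solution (10 mM, as added) was then incubated for 30 min. Ammonia was measured by the salicylate–nitroprusside/alkaline hypochlorite method at 625 nm. Thiourea was the reference inhibitor. IC50 is molar. Triplicates, three independent experiments.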
# H. pylori OX.63 = assay: Broth dilution bioassay MIC/MBC, OX.63; type: cell-based, Helicobacter pylori; details: for MIC: H. pylori OX.63, broth dilution, 48 h; for MBC: OX.63, 72 h
# H. pylori ATCC 51932 = assay: Broth dilution bioassay MIC/MBC, ATCC 51932; type: cell-based; details: Helicobacter pylori; for MIC: ATCC51932, 48 h; for MBC: ATCC51932, 72 h
# H. pylori OX.22 = assay: Broth dilution bioassay MIC/MBC, OX.22; type: cell-based; details: Helicobacter pylori; for MIC: OX.22, 48 h; for MBC: OX.22, 72 h
# H. pylori OX.67 = assay: Broth dilution bioassay MIC/MBC, OX.67; type: cell-based, Helicobacter pylori; details: Helicobacter pylori; for MIC: OX.67, 48 h, H. pylori OX.67, broth dilution, 48 h; for MBC: OX.67, 72 h
# H. pylori ATCC 43504 = assay: Broth dilution bioassay MIC/MBC, ATCC 43504; type: cell-based; details: Helicobacter pylori; for MIC: ATCC43504, 48 h; for MBC: ATCC43504, 72 h
# [2] = test system: test strains of H. pylori; assay: Broth dilution bioassay MIC/MBC, text summary over test strains; type: cell-based; details: Helicobacter pylori
# H. pylori OX.83 = assay: Broth dilution bioassay MIC/MBC, OX.83; type: cell-based, Helicobacter pylori; details: Helicobacter pylori; for MIC: OX.83, 48 h, H. pylori OX.83, broth dilution, 48 h; for MBC: OX.83, 72 h
# H. pylori OX.64 = assay: Broth dilution bioassay MIC/MBC, OX.64; type: cell-based, Helicobacter pylori; details: for MIC: H. pylori OX.64, broth dilution, 48 h; for MBC: OX.64, 72 h
# [3] = Helicobacter pylori, OX.63, 48 h
# [4] = Helicobacter pylori, OX.64, 48 h
# Sequence of H. pylori ATCC 43504 urease (P69996 whole entry): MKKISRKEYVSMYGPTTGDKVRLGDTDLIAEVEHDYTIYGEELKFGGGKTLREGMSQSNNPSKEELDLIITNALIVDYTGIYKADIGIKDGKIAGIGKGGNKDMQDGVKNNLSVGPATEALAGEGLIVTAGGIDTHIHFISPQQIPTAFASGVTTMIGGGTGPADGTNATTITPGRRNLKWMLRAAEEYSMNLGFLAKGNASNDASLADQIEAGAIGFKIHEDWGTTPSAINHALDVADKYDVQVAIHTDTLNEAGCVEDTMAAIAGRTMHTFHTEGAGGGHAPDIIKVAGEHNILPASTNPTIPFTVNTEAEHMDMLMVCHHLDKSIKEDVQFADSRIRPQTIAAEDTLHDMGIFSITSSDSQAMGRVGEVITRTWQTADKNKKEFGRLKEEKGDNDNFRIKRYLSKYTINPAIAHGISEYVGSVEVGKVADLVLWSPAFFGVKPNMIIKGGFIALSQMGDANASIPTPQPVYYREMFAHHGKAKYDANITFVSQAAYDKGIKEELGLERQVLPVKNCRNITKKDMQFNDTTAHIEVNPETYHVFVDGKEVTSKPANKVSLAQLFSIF
# Sequence of H. pylori ATCC 43504 urease (P14916 whole entry partner): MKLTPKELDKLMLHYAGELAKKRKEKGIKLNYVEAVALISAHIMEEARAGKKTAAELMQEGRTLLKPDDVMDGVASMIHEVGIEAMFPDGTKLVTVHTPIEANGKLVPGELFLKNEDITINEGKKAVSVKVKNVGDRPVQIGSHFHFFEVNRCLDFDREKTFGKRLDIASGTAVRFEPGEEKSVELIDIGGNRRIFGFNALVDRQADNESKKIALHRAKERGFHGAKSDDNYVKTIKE
Compound,"IC50 ([1]; read-out: IC50 (95% CL), urease crude, preincubation 90 min, pH 7.3)",slope ± SE ([1]; slope of dose-response curve of percentage of urease inhibition),MIC (H. pylori OX.63; [3]),MBC (H. pylori OX.63; Helicobacter pylori),MIC (H. pylori ATCC 51932),MBC (H. pylori ATCC 51932),MIC (H. pylori OX.22),MBC (H. pylori OX.22),MIC (H. pylori OX.67),MBC (H. pylori OX.67),MIC (H. pylori ATCC 43504),MBC (H. pylori ATCC 43504),MIC [2],MIC (H. pylori OX.83),MBC (H. pylori OX.83),MIC (H. pylori OX.64),MIC (H. pylori OX.64; [4]),MBC (H. pylori OX.64; Helicobacter pylori),MIC (H. pylori OX.63),MIC ([2]; 48 h)
"NC(N)=S [thiourea, reference compound]",573 µM,1.79 ± 0.093,–,–,–,–,–,–,–,–,–,–,–,–,–,–,–,–,–,–
C[C@H]1COc2c(N3CCN(C)CC3)c(F)cc3c(=O)c(C(=O)O)cn1c23 [levofloxacin],–,–,0.063 mg/L,0.5 mg/L,0.125 mg/L,0.25 mg/L,0.063 mg/L,0.5 mg/L,0.063 mg/L,0.25 mg/L,0.125 mg/L,0.25 mg/L,32 mg/L,0.75 mg/L,1.25 mg/L,32 mg/L,16 to 32 mg/L,128 mg/L,–,–
CC1(C)S[C@@H]2[C@H](NC(=O)[C@H](N)c3ccc(O)cc3)C(=O)N2[C@H]1C(=O)O [amoxicillin],–,–,0.063 mg/L,0.25 mg/L,0.063 mg/L,0.125 mg/L,0.063 mg/L,0.25 mg/L,0.031 mg/L,0.125 mg/L,0.031 mg/L,0.063 mg/L,–,0.063 mg/L,0.25 mg/L,–,0.031 mg/L,0.125 mg/L,–,–
Cc1ncc([N+](=O)[O-])n1CCO [metronidazole],–,–,32 to 64 mg/L,256 mg/L,2 mg/L,4 mg/L,32 mg/L,256 mg/L,2 mg/L,4 mg/L,32 mg/L,192 mg/L,–,1 mg/L,2 mg/L,32 mg/L,16 to 32 mg/L,256 mg/L,64 mg/L,24 to 64 mg/L
CC[C@H]1OC(=O)[C@H](C)[C@@H](O[C@H]2C[C@@](C)(OC)[C@@H](O)[C@H](C)O2)[C@H](C)[C@@H](O[C@@H]2O[C@H](C)C[C@H](N(C)C)[C@H]2O)[C@](C)(O)C[C@@H](C)C(=O)[C@H](C)[C@@H](O)[C@]1(C)O [erythromycin],–,–,–,128 mg/L,0.063 mg/L,0.125 mg/L,–,128 mg/L,64 mg/L,128 mg/L,0.063 mg/L,0.125 mg/L,–,64 mg/L,128 mg/L,–,16 to 32 mg/L,128 mg/L,–,–

# — paper PMC7439261 (ACS Omega, 2020)
